Test results taken from ChEMBL document CHEMBL1140106, “Blocking estrogen signaling after the hormone: pyrimidine-core inhibitors of estrogen receptor-coactivator binding” (J Med Chem, 2008).

Tests used:
Estrogen receptor [1] = biological target: T1, Estrogen receptor (Homo sapiens, UniProt P03372); test: Antagonist activity at ERalpha in human HEC1 cells assessed as inhibition of estrogen-induced transcriptional activity after 24 hrs by reporter gene assay; assay type: functional, cell-based, HEC-1
T1 sequence (P03372 whole entry): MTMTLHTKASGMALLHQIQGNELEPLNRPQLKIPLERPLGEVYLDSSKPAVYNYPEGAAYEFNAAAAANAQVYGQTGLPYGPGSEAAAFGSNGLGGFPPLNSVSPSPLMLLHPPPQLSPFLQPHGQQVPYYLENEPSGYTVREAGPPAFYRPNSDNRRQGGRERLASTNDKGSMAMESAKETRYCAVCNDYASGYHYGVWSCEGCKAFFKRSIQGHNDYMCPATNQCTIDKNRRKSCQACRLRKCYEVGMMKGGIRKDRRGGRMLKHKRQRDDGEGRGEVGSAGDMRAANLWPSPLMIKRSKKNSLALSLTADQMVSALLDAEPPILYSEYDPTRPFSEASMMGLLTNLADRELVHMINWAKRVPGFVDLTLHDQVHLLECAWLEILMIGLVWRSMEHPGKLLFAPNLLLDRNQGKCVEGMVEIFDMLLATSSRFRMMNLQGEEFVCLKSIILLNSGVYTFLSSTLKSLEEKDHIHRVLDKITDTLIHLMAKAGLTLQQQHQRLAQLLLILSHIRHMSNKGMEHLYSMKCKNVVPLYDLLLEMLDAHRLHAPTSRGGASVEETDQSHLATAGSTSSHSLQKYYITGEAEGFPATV
Method in brief: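 HEC-1 cells, which lack endogenous ER, were lipofectin-transfected with full-length ERα vector, 2ERE-luciferase reporter and pCMV β-gal as internal control. After 6 h the medium was changed to 5% charcoal-dextran-treated calf serum with ligands.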

Estrogen receptor beta [2] = biological target: T2, Estrogen receptor beta (Homo sapiens, UniProt Q92731); test: Binding affinity to ERbeta assessed as inhibition of fluorescein-labeled nuclear receptor domain of steroid receptor coactivator 3 by TR-FRET assay
Estrogen receptor [3] = biological target: T1, Estrogen receptor; test: Binding affinity to ERalpha assessed as inhibition of fluorescein-labeled nuclear receptor domain of steroid receptor coactivator 3 by TR-FRET assay
Method in brief: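 Fluorescein-SRC-3-NRD (50 nM) was then added for 1 h at room temperature in the dark. Buffer: 20 mM Tris pH 7.5, 0.01% NP40, 50 mM NaCl. SRC-1 Box II peptide served as positive control.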

Estrogen receptor [4] = biological target: T1, Estrogen receptor; test: Binding affinity to ERalpha assessed as inhibition of steroid receptor coactivator 2 interaction by fluorescence polarization assay
Estrogen receptor beta [5] = biological target: T2, Estrogen receptor beta; test: Antagonist activity at ERbeta in human HEC1 cells assessed as inhibition of estrogen-induced transcriptional activity after 24 hrs by reporter gene assay; assay type: functional, cell-based, HEC-1
Estrogen receptor [6] = biological target: T1, Estrogen receptor; test: Binding affinity to ERalpha assessed as inhibition of steroid receptor coactivator interaction in african green monkey COS7 cells by mammalian 2 hybrid assay; assay type: cell-based, COS-7
[7] = Cytotoxicity against human HEC1 cells assessed as decrease in viable cell count at 20 uM; assay type: cell-based; details: hec-1, 20 µM

T2 sequence (Q92731 whole entry, the tested form may be a part): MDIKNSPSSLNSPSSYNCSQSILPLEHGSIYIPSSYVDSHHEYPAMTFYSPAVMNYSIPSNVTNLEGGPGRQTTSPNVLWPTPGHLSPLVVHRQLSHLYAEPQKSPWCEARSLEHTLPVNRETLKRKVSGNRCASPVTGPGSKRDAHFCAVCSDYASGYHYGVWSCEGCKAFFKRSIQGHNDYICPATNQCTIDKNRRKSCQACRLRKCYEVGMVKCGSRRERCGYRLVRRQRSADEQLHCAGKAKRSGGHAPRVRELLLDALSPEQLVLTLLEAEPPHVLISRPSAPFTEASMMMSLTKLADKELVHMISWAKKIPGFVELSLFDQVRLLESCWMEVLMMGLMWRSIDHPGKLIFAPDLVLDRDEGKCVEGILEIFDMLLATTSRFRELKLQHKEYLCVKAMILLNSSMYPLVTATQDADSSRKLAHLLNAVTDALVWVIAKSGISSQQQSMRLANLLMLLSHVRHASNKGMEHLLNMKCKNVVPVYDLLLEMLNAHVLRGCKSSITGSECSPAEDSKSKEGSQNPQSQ

| SMILES | IC50 (Estrogen receptor [1]) | Ki (Estrogen receptor beta [2]) | Ki (Estrogen receptor [3]) | Ki (Estrogen receptor [4]) | IC50 (Estrogen receptor beta [5]) | IC50 (Estrogen receptor [6]) | Activity [7] |
| --- | --- | --- | --- | --- | --- | --- | --- |
| c1ccc(CCc2cc(NCc3ccccc3)nc(NCc3ccccc3)n2)cc1 | > 1000 µM | > 1000 µM | > 1000 µM | 49 µM | – | – | – |
| CC(C)CCc1cc(NCC(C)C)nc(NCC(C)C)n1 | – | > 1000 µM | – | – | > 1000 µM | – | – |
| CC(C)(C)OC(=O)N(Cc1cccc2ccccc12)c1cc(CCc2ccccc2)nc(NCc2cccc3ccccc23)n1 | > 1000 µM | > 1000 µM | > 1000 µM | – | – | – | – |
| N=C(N)N/N=C/C1=C(Cl)c2ccccc2CC1 | – | – | – | – | – | 5.5 µM | – |
| CC(C)CCc1cc(NCC(C)C)nc(N(C)CC(C)C)n1 | 9.7 µM | > 1000 µM | 7.2 µM | – | – | – | – |
| CC(C)CCc1cc(NCC(C)C)nc(OCC(C)C)n1 | 6.9 µM | > 1000 µM | > 1000 µM | – | – | – | Active |
| CC(C)CCc1nc(NCc2cccc3ccccc23)cc(NCC(C)C)n1 | > 1000 µM | > 1000 µM | > 1000 µM | – | – | – | – |
| CC(C)CCc1cc(CCC(C)C)nc(NCc2ccccc2)n1 | > 1000 µM | > 1000 µM | > 1000 µM | – | – | – | – |
| CC(C)CNc1nc(CCc2cccc3ccccc23)cc(N(CC(C)C)C(=O)OC(C)(C)C)n1 | > 1000 µM | > 1000 µM | > 1000 µM | – | – | – | – |
| CC(C)CNc1cc(/C=C/c2ccccc2)nc(NCc2ccccc2)n1 | 12 µM | > 1000 µM | > 1000 µM | – | – | – | Active |
| CC(C)CNc1nc(/C=C/c2ccccc2)cc(NCc2ccccc2)n1 | 9.8 µM | > 1000 µM | 16 µM | – | – | – | – |
| CC(C)COc1cc(OCC(C)C)nc(OCC(C)C)n1 | > 1000 µM | > 1000 µM | > 1000 µM | – | – | – | – |
| CC(C)CNc1cc(NCc2ccccc2)nc(NCC(C)C)n1 | 9.5 µM | > 1000 µM | – | – | > 1000 µM | – | – |
| CC(C)CCc1cc(NCc2ccccc2)nc(NCc2ccccc2)n1 | 8.3 µM | > 1000 µM | 4.1 µM | – | – | – | – |
| c1ccc(CCc2cc(NCc3cccc4ccccc34)nc(NCc3cccc4ccccc34)n2)cc1 | > 1000 µM | > 1000 µM | > 1000 µM | – | – | – | – |
| CC(C)CCc1cc(NCc2cccc3ccccc23)nc(NCc2cccc3ccccc23)n1 | > 1000 µM | > 1000 µM | > 1000 µM | – | – | – | – |
| CC(C)CCc1cc(OCc2ccccc2)nc(OCc2ccccc2)n1 | > 1000 µM | > 1000 µM | > 1000 µM | – | – | – | – |
| CC(C)CCc1cc(NCC(C)C)nc(NCc2ccccc2)n1 | 1.8 µM | > 1000 µM | 7.9 µM | – | – | – | Active |
| CC(C)CCc1cc(NCc2ccccc2)nc(NCC(C)C)n1 | 5.8 µM | > 1000 µM | 5.8 µM | – | – | – | – |
| c1ccc(CCc2cc(CCc3ccccc3)nc(NCc3cccc4ccccc34)n2)cc1 | > 1000 µM | > 1000 µM | > 1000 µM | – | – | – | – |
| CC(C)CNc1cc(NCC(C)C)nc(NCC(C)C)n1 | – | 299 µM | – | – | – | – | Active |

| SMILES | IC50 (Estrogen receptor [1]) | Ki (Estrogen receptor beta [2]) | Ki (Estrogen receptor [3]) | Ki (Estrogen receptor [4]) | IC50 (Estrogen receptor beta [5]) | IC50 (Estrogen receptor [6]) | Activity [7] |
| --- | --- | --- | --- | --- | --- | --- | --- |
| C(=C\c1cc(OCc2ccccc2)nc(OCc2ccccc2)n1)/c1ccccc1 | > 1000 µM | > 1000 µM | > 1000 µM | – | – | – | – |
| CC(C)CNc1cc(CCc2ccccc2)nc(NCC(C)C)n1 | 2.1 µM | > 1000 µM | 5.8 µM | – | > 1000 µM | – | Active |
| CC(C)CNc1nc(CCc2ccccc2)cc(CCc2ccccc2)n1 | > 1000 µM | > 1000 µM | > 1000 µM | – | – | – | – |
| c1ccc(COc2cc(OCc3ccccc3)nc(OCc3ccccc3)n2)cc1 | > 1000 µM | > 1000 µM | > 1000 µM | – | – | – | – |
| c1ccc(CCc2cc(NCc3cccc4ccccc34)nc(NCc3ccccc3)n2)cc1 | > 1000 µM | > 1000 µM | > 1000 µM | – | – | – | – |
| CC(C)CNc1cc(CCc2ccccc2)nc(NCc2cccc3ccccc23)n1 | > 1000 µM | > 1000 µM | > 1000 µM | – | – | – | – |
| CC(C)CNc1nc(/C=C/c2ccccc2)cc(N(C)CC(C)C)n1 | > 1000 µM | > 1000 µM | > 1000 µM | – | – | – | – |
| CC(C)CNc1nc(CCc2ccccc2)cc(NCc2ccccc2)n1 | 1.9 µM | > 1000 µM | 1.7 µM | – | – | – | – |
| CC(C)CSc1cc(SCC(C)C)nc(SCC(C)C)n1 | > 1000 µM | > 1000 µM | – | – | – | – | – |
| c1ccc2c(CCc3cc(NCc4cccc5ccccc45)nc(NCc4cccc5ccccc45)n3)cccc2c1 | > 1000 µM | > 1000 µM | > 1000 µM | – | – | – | – |
| CC(C)COc1cc(CCc2ccccc2)nc(OCC(C)C)n1 | > 1000 µM | > 1000 µM | > 1000 µM | – | – | – | – |
| C(=C\c1cc(NCc2ccccc2)nc(NCc2ccccc2)n1)/c1ccccc1 | > 1000 µM | > 1000 µM | > 1000 µM | – | – | – | – |
| c1ccc(CSc2cc(SCc3ccccc3)nc(SCc3ccccc3)n2)cc1 | > 1000 µM | > 1000 µM | > 1000 µM | – | – | – | – |
| CC(C)CNc1cc(CCc2cccc3ccccc23)nc(NCC(C)C)n1 | 2.1 µM | > 1000 µM | 2.5 µM | – | – | – | – |
| CC(C)CCc1cc(NCc2cccc3ccccc23)nc(NCc2ccccc2)n1 | > 1000 µM | > 1000 µM | > 1000 µM | – | – | – | – |
| CC(C)COc1cc(/C=C/c2ccccc2)nc(OCC(C)C)n1 | > 1000 µM | > 1000 µM | > 1000 µM | – | – | – | – |
| CC(C)CNc1nc(/C=C/c2ccccc2)cc(/C=C/c2ccccc2)n1 | > 1000 µM | > 1000 µM | > 1000 µM | – | – | – | – |
| c1ccc(CCc2cc(OCc3ccccc3)nc(OCc3ccccc3)n2)cc1 | > 1000 µM | > 1000 µM | > 1000 µM | – | – | – | – |
| CC(C)CCc1cc(NCc2ccccc2)nc(NCc2cccc3ccccc23)n1 | > 1000 µM | > 1000 µM | > 1000 µM | – | – | – | – |
| C(=C\c1cc(/C=C/c2ccccc2)nc(NCc2ccccc2)n1)/c1ccccc1 | > 1000 µM | > 1000 µM | > 1000 µM | – | – | – | – |
| CC(C)CNc1cc(/C=C/c2ccccc2)nc(NCc2cccc3ccccc23)n1 | > 1000 µM | > 1000 µM | > 1000 µM | – | – | – | – |
